Assay results reported in ChEMBL document CHEMBL4312003, “Optimization of biaryloxazolidinone as promising antibacterial agents against antibiotic-susceptible and antibiotic-resistant gram-positive bacteria” (Eur J Med Chem, 2020).
In brackets after ≈: the same amount, converted by molar mass.

Legend:
[1] = tested on: Staphylococcus aureus; assay: Antibacterial activity against Staphylococcus aureus ATCC 29213 assessed as complete reduction in bacterial cell growth by CLSI protocol based broth liquid microdilution method; format: functional
Method in brief: (§1)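 Broth liquid microdilution per CLSI guidelines; isolates identified on an automated MicroScan system before testing. MIC taken as lowest concentration giving total inhibition of bacterial growth, reported in μg/mL. S. aureus ATCC29213 run as the control strain.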

[2] = tested on: Staphylococcus aureus; assay: Antibacterial activity against methicillin-sensitive Staphylococcus aureus assessed as complete reduction in bacterial cell growth by CLSI protocol based broth liquid microdilution method; format: functional; method in brief: as §1
[3] = tested on: Enterococcus faecium; assay: Antibacterial activity against vancomycin-resistant Enterococcus faecium assessed as complete reduction in bacterial cell growth by CLSI protocol based broth liquid microdilution method; format: functional; method in brief: as §1
[4] = tested on: Enterococcus faecalis; assay: Antibacterial activity against linezolid-resistant Enterococcus faecalis assessed as complete reduction in bacterial cell growth by CLSI protocol based broth liquid microdilution method; format: functional; method in brief: as §1
[5] = tested on: Staphylococcus aureus; assay: Antibacterial activity against methicillin-resistant Staphylococcus aureus assessed as complete reduction in bacterial cell growth by CLSI protocol based broth liquid microdilution method; format: functional; method in brief: as §1
[6] = target: T1, MAO-A (Homo sapiens, UniProt P21397); assay: Inhibition of recombinant human MAO-A (active motif 31502) at 30 uM using luciferin as substrate incubated for 15 mins followed by substrate addition and measured after 60 mins by luminescence based method relative to control; conditions: probe luciferin
T1 sequence (P21397 whole entry): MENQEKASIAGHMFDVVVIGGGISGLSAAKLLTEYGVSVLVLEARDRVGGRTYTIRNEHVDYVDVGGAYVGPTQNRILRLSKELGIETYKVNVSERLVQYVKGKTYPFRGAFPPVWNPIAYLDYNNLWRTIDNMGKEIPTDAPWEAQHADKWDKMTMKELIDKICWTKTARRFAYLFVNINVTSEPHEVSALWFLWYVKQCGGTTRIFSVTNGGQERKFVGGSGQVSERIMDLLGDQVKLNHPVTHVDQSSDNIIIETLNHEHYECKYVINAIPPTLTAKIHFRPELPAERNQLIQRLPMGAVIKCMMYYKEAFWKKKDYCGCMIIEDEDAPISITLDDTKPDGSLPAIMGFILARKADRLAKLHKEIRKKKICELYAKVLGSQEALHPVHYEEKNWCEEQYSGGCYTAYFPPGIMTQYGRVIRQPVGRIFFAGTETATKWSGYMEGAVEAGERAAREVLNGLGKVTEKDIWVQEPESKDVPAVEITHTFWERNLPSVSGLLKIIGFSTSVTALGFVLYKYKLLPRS
Method in brief: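 Recombinant human MAO-A was measured with the MAO-Glo kit, modified. Compounds were in DMSO (1% DMSO final) and preincubated with enzyme 15 min at room temperature. Luciferin-derivative substrate was then added and the reaction run 60 min at room temperature. Luciferase detection reagent was added for 20 min and luminescence read. Buffer without enzyme served as the 100% inhibition control; DMSO alone as the no-inhibition control. Percent inhibition = (Max − signal)/(Max − Min)×100.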

[7] = tested on: Enterococcus faecium; assay: Antibacterial activity against clinical isolates of vancomycin-resistant Enterococcus faecium assessed as complete reduction in bacterial cell growth by CLSI protocol based broth liquid microdilution method; format: functional; method in brief: as §1
[8] = tested on: Enterococcus faecalis; assay: Antibacterial activity against clinical isolates of linezolid-resistant Enterococcus faecalis assessed as complete reduction in bacterial cell growth by CLSI protocol based broth liquid microdilution method; format: functional; method in brief: as §1
[9] = tested on: Staphylococcus aureus; assay: Antibacterial activity against clinical isolates of methicillin-sensitive Staphylococcus aureus assessed as reduction in bacterial cell growth by CLSI protocol based broth microdilution method; format: functional; method in brief: as §1

Row | SMILES | MIC [1] [µg/mL] | MIC [2] [µg/mL] | MIC [3] [µg/mL] | MIC [4] [µg/mL] | MIC [5] [µg/mL] | inhibition at 1 h, 30 µM [6] [%] | MIC [7] [µg/mL] | MIC [8] [µg/mL] | MIC [9] [µg/mL]
1 | CC(=O)NC[C@H]1CN(c2ccc(-c3ccc(/C=N/N4CCSCC4)c(F)c3)c(F)c2)C(=O)O1 | 0.25 (≈ 0.527 µM) | 0.25 (≈ 0.527 µM) | 1 (≈ 2.11 µM) | 1 (≈ 2.11 µM) | 0.25 (≈ 0.527 µM) | – | – | – | –
2 | CC(=O)NC[C@H]1CN(c2ccc(-c3ccc(/C=N/N4CCOCC4)c(F)c3)c(F)c2)C(=O)O1 | 0.25 (≈ 0.545 µM) | 0.25 (≈ 0.545 µM) | 0.25 (≈ 0.545 µM) | 0.25 (≈ 0.545 µM) | 0.25 (≈ 0.545 µM) | 80 | – | – | –
3 | COc1cc(-c2ccc(N3C[C@H](CNC(C)=O)OC3=O)cc2F)ccc1/C=N/N1CCOCC1 | 2 (≈ 4.25 µM) | 2 (≈ 4.25 µM) | 2 (≈ 4.25 µM) | 2 (≈ 4.25 µM) | 2 (≈ 4.25 µM) | – | – | – | –
4 | CC(=O)NC[C@H]1CN(c2ccc(-c3ccc(/C=N/N4CCS(=O)(=O)CC4)c(O)c3)c(F)c2)C(=O)O1 | 0.125 (≈ 0.248 µM) | 0.25 (≈ 0.496 µM) | 0.25 (≈ 0.496 µM) | 0.25 (≈ 0.496 µM) | 0.25 (≈ 0.496 µM) | 67 | 1 to 2 (≈ 1.98 to 3.96 µM) | 1 to 2 (≈ 1.98 to 3.96 µM) | 1 to 2 (≈ 1.98 to 3.96 µM)
5 | CC(=O)NC[C@H]1CN(c2ccc(-c3ccc(/C=N/N4CC[S+]([O-])CC4)cn3)c(F)c2)C(=O)O1 | 2 (≈ 4.22 µM) | 2 (≈ 4.22 µM) | 2 (≈ 4.22 µM) | 2 (≈ 4.22 µM) | 1 (≈ 2.11 µM) | – | – | – | –
6 | CC(=O)NC[C@H]1CN(c2ccc(-c3ccc(/C=N/N4CCN(C)CC4)c(C)c3)c(F)c2)C(=O)O1 | 0.5 (≈ 1.07 µM) | 0.5 (≈ 1.07 µM) | 0.5 (≈ 1.07 µM) | 0.5 (≈ 1.07 µM) | 0.5 (≈ 1.07 µM) | – | – | – | –
7 | CC(=O)NC[C@H]1CN(c2ccc(-c3ccc(/C=N/N4CCNCC4)c(C)c3)c(F)c2)C(=O)O1 | 0.5 (≈ 1.1 µM) | 0.5 (≈ 1.1 µM) | 0.5 (≈ 1.1 µM) | 0.5 (≈ 1.1 µM) | 0.5 (≈ 1.1 µM) | – | – | – | –
8 | COC(=O)N1CCN(/N=C/c2ccc(-c3ccc(N4C[C@H](CNC(C)=O)OC4=O)cc3F)cn2)CC1 | 1 (≈ 2.01 µM) | 2 (≈ 4.01 µM) | 0.5 (≈ 1 µM) | 1 (≈ 2.01 µM) | 1 (≈ 2.01 µM) | – | – | – | –
9 | COc1cc(-c2ccc(N3C[C@H](CNC(C)=O)OC3=O)cc2F)ccc1/C=N/N1CCSCC1 | 2 (≈ 4.11 µM) | 1 (≈ 2.06 µM) | 1 (≈ 2.06 µM) | 1 (≈ 2.06 µM) | 1 (≈ 2.06 µM) | – | – | – | –
10 | CC(=O)NC[C@H]1CN(c2ccc(-c3ccc(/C=N/N4CCN(C)CC4)c(F)c3)c(F)c2)C(=O)O1 | 1 (≈ 2.12 µM) | 1 (≈ 2.12 µM) | 1 (≈ 2.12 µM) | 1 (≈ 2.12 µM) | 1 (≈ 2.12 µM) | – | – | – | –
11 | CC(=O)NC[C@H]1CN(c2ccc(-c3ccc(/C=N/N4CCSCC4)c(C(F)(F)F)c3)c(F)c2)C(=O)O1 | 2 (≈ 3.81 µM) | 2 (≈ 3.81 µM) | 2 (≈ 3.81 µM) | 2 (≈ 3.81 µM) | 2 (≈ 3.81 µM) | – | – | – | –
12 | CC(=O)NC[C@H]1CN(c2ccc(-c3ccc(/C=N/N4CCNCC4)c(O)c3)c(F)c2)C(=O)O1 | 0.5 (≈ 1.1 µM) | 0.25 (≈ 0.549 µM) | 0.25 (≈ 0.549 µM) | 0.25 (≈ 0.549 µM) | 0.25 (≈ 0.549 µM) | – | – | – | –
13 | CC(=O)NC[C@H]1CN(c2ccc(-c3ccc(/C=N/N4CCSCC4)c(C)c3)c(F)c2)C(=O)O1 | 2 (≈ 4.25 µM) | 1 (≈ 2.13 µM) | 1 (≈ 2.13 µM) | 2 (≈ 4.25 µM) | 1 (≈ 2.13 µM) | – | – | – | –
14 | CC(=O)NC[C@H]1CN(c2ccc(-c3ccc(/C=N/N4CCN(C(=O)c5ccccc5)CC4)nc3)c(F)c2)C(=O)O1 | 1 (≈ 1.84 µM) | 2 (≈ 3.67 µM) | 1 (≈ 1.84 µM) | 2 (≈ 3.67 µM) | 1 (≈ 1.84 µM) | – | – | – | –
15 | CC(=O)NC[C@H]1CN(c2ccc(-c3ccc(/C=N/N4CCCCC4)c(F)c3)c(F)c2)C(=O)O1 | 0.25 (≈ 0.548 µM) | 0.25 (≈ 0.548 µM) | 0.5 (≈ 1.1 µM) | 0.5 (≈ 1.1 µM) | 0.25 (≈ 0.548 µM) | – | – | – | –
16 | CC(=O)NC[C@H]1CN(c2ccc(-c3ccc(/C=N/N4CCS(=O)(=O)CC4)cn3)c(F)c2)C(=O)O1 | 2 (≈ 4.09 µM) | 1 (≈ 2.04 µM) | 1 (≈ 2.04 µM) | 1 (≈ 2.04 µM) | 1 (≈ 2.04 µM) | – | – | – | –
17 | CC(=O)NC[C@H]1CN(c2ccc(-c3ccc(/C=N/N4CCNCC4)nc3)c(F)c2)C(=O)O1 | 0.5 (≈ 1.14 µM) | 1 (≈ 2.27 µM) | 0.5 (≈ 1.14 µM) | 0.5 (≈ 1.14 µM) | 0.5 (≈ 1.14 µM) | – | – | – | –
18 | CC(=O)NC[C@H]1CN(c2ccc(-c3ccc(/C=N/N4CCOCC4)c(O)c3)c(F)c2)C(=O)O1 | 0.25 (≈ 0.548 µM) | 0.25 (≈ 0.548 µM) | 0.25 (≈ 0.548 µM) | 0.25 (≈ 0.548 µM) | 0.25 (≈ 0.548 µM) | – | – | – | –
19 | CC(=O)NC[C@H]1CN(c2ccc(-c3ccc(/C=N/N4CCNCC4)cn3)c(F)c2)C(=O)O1 | 2 (≈ 4.54 µM) | 2 (≈ 4.54 µM) | 2 (≈ 4.54 µM) | 2 (≈ 4.54 µM) | 2 (≈ 4.54 µM) | – | – | – | –
20 | CC(=O)NC[C@H]1CN(c2ccc(-c3ccc(/C=N/N4CCN(C)CC4)c(C(F)(F)F)c3)c(F)c2)C(=O)O1 | 2 (≈ 3.83 µM) | 2 (≈ 3.83 µM) | 2 (≈ 3.83 µM) | 2 (≈ 3.83 µM) | 2 (≈ 3.83 µM) | – | – | – | –
21 | CCC(=O)N1CCN(/N=C/c2ccc(-c3ccc(N4C[C@H](CNC(C)=O)OC4=O)cc3F)cn2)CC1 | 1 (≈ 2.01 µM) | 1 (≈ 2.01 µM) | 0.5 (≈ 1.01 µM) | 1 (≈ 2.01 µM) | 1 (≈ 2.01 µM) | – | – | – | –
22 | CC(=O)NC[C@H]1CN(c2ccc(-c3ccc(/C=N/N4CC[S+]([O-])CC4)nc3)c(F)c2)C(=O)O1 | 0.25 (≈ 0.528 µM) | 0.5 (≈ 1.06 µM) | 0.5 (≈ 1.06 µM) | 0.5 (≈ 1.06 µM) | 0.25 (≈ 0.528 µM) | – | – | – | –
23 | CC(=O)NC[C@H]1CN(c2ccc(-c3ccc(/C=N/N4CCSCC4)cn3)c(F)c2)C(=O)O1 | 1 (≈ 2.19 µM) | 2 (≈ 4.37 µM) | 2 (≈ 4.37 µM) | 2 (≈ 4.37 µM) | 0.5 (≈ 1.09 µM) | – | – | – | –
24 | CC(=O)NC[C@H]1CN(c2ccc(-c3ccc(/C=N/N4CCN(C)CC4)cn3)c(F)c2)C(=O)O1 | 2 (≈ 4.4 µM) | 2 (≈ 4.4 µM) | 2 (≈ 4.4 µM) | 2 (≈ 4.4 µM) | 1 (≈ 2.2 µM) | – | – | – | –
25 | CC(=O)NC[C@H]1CN(c2ccc(-c3ccc(/C=N/N4CCNCC4)c(F)c3)c(F)c2)C(=O)O1 | 0.5 (≈ 1.09 µM) | 0.5 (≈ 1.09 µM) | 0.5 (≈ 1.09 µM) | 0.5 (≈ 1.09 µM) | 0.5 (≈ 1.09 µM) | – | – | – | –
26 | CCC(=O)N1CCN(/N=C/c2ccc(-c3ccc(N4C[C@H](CNC(C)=O)OC4=O)cc3F)cc2O)CC1 | 0.25 (≈ 0.489 µM) | 0.25 (≈ 0.489 µM) | 0.25 (≈ 0.489 µM) | 0.25 (≈ 0.489 µM) | 0.25 (≈ 0.489 µM) | – | 1 to 2 (≈ 1.95 to 3.91 µM) | 1 to 2 (≈ 1.95 to 3.91 µM) | 1 to 2 (≈ 1.95 to 3.91 µM)
